Measurements as given in ChEMBL document CHEMBL4715691, “Synthesis of Triphenylethylene Bisphenols as Aromatase Inhibitors That Also Modulate Estrogen Receptors” (J Med Chem, 2016).

Columns and labels:
[1] = biological target: T1, Estrogen receptor (Homo sapiens) (UniProt P03372); experiment: Displacement of ES2 from recombinant human ER-alpha at 100 uM incubated for 2 hrs by fluorescence based assay relative to control
T1 sequence (whole entry): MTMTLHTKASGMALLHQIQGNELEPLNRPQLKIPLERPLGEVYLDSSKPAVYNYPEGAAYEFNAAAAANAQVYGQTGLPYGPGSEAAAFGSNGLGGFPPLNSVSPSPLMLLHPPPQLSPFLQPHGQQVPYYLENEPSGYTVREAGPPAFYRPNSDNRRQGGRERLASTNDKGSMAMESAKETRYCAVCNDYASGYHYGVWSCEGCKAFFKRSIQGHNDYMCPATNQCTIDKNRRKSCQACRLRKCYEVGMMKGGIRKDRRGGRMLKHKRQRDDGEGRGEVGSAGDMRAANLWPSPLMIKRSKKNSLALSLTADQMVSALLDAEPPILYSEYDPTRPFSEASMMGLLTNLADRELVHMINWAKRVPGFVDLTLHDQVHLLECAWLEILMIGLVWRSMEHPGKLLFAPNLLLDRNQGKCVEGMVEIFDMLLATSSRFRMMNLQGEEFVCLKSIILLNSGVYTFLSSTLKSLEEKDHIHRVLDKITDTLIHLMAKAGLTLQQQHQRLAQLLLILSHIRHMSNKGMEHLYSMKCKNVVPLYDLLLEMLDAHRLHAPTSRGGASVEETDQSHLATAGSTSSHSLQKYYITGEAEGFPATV
Procedure, shortened: (§1)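 Fluorescence polarization competition: test compound at 100 μM, 9 nM ES2 with 30 nM recombinant human ER-α in ES2 screening buffer (100 mM potassium phosphate, 100 µg/mL BGG, 0.02% NaN₃). Incubated 2 h protected from light, ex/em 485/530. Percent of remaining polarization versus vehicle control. Means of at least three experiments.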

[2] = biological target: Estrogen receptor beta (Homo sapiens) (UniProt Q92731); experiment: Displacement of ES2 from recombinant human ER-beta at 100 uM incubated for 2 hrs by fluorescence based assay relative to control
Sequence of Estrogen receptor beta (Homo sapiens) (Q92731 whole entry): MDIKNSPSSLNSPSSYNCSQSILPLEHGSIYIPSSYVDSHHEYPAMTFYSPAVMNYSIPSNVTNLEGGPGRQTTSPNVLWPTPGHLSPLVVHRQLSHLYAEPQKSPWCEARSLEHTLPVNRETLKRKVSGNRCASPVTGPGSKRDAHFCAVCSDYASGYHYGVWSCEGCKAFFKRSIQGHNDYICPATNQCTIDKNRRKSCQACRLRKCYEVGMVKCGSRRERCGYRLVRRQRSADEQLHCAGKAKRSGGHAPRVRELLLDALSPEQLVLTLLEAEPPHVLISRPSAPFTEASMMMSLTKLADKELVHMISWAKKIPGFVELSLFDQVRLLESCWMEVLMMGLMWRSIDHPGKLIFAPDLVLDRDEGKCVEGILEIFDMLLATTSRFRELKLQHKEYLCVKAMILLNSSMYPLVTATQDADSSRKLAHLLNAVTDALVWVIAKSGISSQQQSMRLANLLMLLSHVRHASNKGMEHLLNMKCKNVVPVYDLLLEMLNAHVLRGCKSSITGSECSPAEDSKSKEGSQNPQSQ
Procedure, shortened: as §1, with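 “with 20” for “with 30”, “human ER-β” for “human ER-α”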

MCF7 [3] = experiment: Selective estrogen receptor modulator activity in human MCF7 cells assessed as E2-induced progesterone receptor mRNA expression level at 1 uM incubated for 24 hrs by real time PCR analysis (reference value: 100%); format: cell-based; conditions: filed as modulator
Procedure, shortened: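 MCF-7 cells grown in MEM with 10% FBS, then held 72 h in charcoal-stripped FBS. […] Genomic DNA removed, RNA extracted, PGR mRNA measured by real-time PCR (40 cycles) from Ct values.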

MCF7 [4] = experiment: Antagonist activity at estrogen receptor in human MCF7 cells assessed as E2-induced progesterone receptor mRNA expression level at 1 uM incubated for 24 hrs by real time PCR analysis (reference value: 100%); format: cell-based; parameters: scale not given: the % may be the effect or the level left; conditions: filed as antagonist
Procedure, shortened: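 ER-positive MCF-7 cells grown in MEM with 10% FBS, 37 °C, 5% CO2, then preconditioned 72 h in charcoal-stripped FBS. […] RNA extracted after genomic DNA removal; PGR mRNA quantified by real-time PCR from threshold cycle, 40 cycles.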

Compound | inhibition [1] | inhibition [2] | inhibition ([1]; filed as modulator) | Activity (MCF7 [3]) | inhibition ([2]; filed as modulator) | Activity (MCF7 [4])
Oc1ccc(C(=C(Cn2ccnc2)c2cccc(O)c2)c2ccc(O)cc2)cc1 | 0% | 29% |  |  |  | 
Oc1ccc(C(Cn2ccnc2)=C(c2ccc(O)cc2)c2ccc(O)cc2)cc1 |  |  | > 90% | 26% | > 90% | 
Nc1ccc(C(Cn2cncn2)=C(c2ccc(O)cc2)c2ccc(O)cc2)cc1 | 0% | 2% |  |  |  | 
N#CCC(=C(c1ccc(O)cc1)c1ccc(O)cc1)c1ccccc1 |  |  | 56% |  | 49% | 
CCC(=C(c1ccc(O)cc1)c1ccc(OCCN)cc1)c1ccccc1 |  |  |  |  |  | 33%
N#CCC(=C(c1ccc(O)cc1)c1ccc(O)cc1)c1ccc(O)cc1 | 0% | 3% |  |  |  | 
Oc1ccc(C(=C(Cn2cncn2)c2ccc(O)c(F)c2)c2ccc(O)cc2)cc1 | 2% | 0% |  |  |  | 
Oc1ccc(C(=C(Cn2ccnc2)c2ccccc2)c2ccc(O)cc2)cc1 |  |  | > 90% | 26% | > 90% | 
CC/C(=C(\c1ccc(O)cc1)c1ccc(OCCN(C)C)cc1)c1ccccc1 |  |  |  |  |  | 10%
Oc1ccc(C(Cn2cncn2)=C(c2ccc(O)cc2)c2ccc(O)cc2)cc1 |  |  | 45% |  | 40% | 
Oc1ccc(C(=C(Cn2ccnc2)c2ccc(O)c(F)c2)c2ccc(O)cc2)cc1 |  |  | > 90% | 26% | > 90% | 
Oc1ccc(C(=C(Cn2cncn2)c2ccccc2)c2ccc(O)cc2)cc1 | 12% | 33% |  |  |  | 
Oc1ccc(C(Cn2cnnc2)=C(c2ccc(O)cc2)c2ccc(O)cc2)cc1 |  |  | > 90% |  | > 90% | 
Nc1ccc(C(Cn2ccnc2)=C(c2ccc(O)cc2)c2ccc(O)cc2)cc1 |  |  | > 90% | 26% | > 90% | 
Oc1ccc(C(=C(Cn2cnnc2)c2ccc(O)c(F)c2)c2ccc(O)cc2)cc1 | 0% | 0% |  |  |  | 
CCC(=C(c1ccc(O)cc1)c1ccc(O)cc1)c1ccccc1 |  |  | 80% |  | > 90% | 
Nc1ccc(C(Cn2cnnc2)=C(c2ccc(O)cc2)c2ccc(O)cc2)cc1 | 13% | 36% |  |  |  | 
Nc1cccc(C(Cn2ccnc2)=C(c2ccc(O)cc2)c2ccc(O)cc2)c1 |  |  | 60% |  | 71% | 
N#CCC(=C(c1ccc(O)cc1)c1ccc(O)cc1)c1ccc(N)cc1 | 0% | 0% |  |  |  | 
N#CCC(=C(c1ccc(O)cc1)c1ccc(O)cc1)c1ccc(O)c(F)c1 | 0% | 0% |  |  |  | 
